From ChEMBL document CHEMBL2429865, “Withaferin A, a steroidal lactone from Withania somnifera, induces mitotic catastrophe and growth arrest in prostate cancer cells” (2013)
The source made the active and inactive calls. The rule behind the calls is not given here.

Columns and labels:
[1] = biological target: T1, M-phase inducer phosphatase 3 (Homo sapiens) (UniProt P30307); assay: Reduction in CDC25C phosphorylation at Ser216 in human PC3 cells at 1 uM after 12 to 24 hrs by Western blotting analysis; assay type: cell-based; details: PC-3
T1 sequence (whole entry): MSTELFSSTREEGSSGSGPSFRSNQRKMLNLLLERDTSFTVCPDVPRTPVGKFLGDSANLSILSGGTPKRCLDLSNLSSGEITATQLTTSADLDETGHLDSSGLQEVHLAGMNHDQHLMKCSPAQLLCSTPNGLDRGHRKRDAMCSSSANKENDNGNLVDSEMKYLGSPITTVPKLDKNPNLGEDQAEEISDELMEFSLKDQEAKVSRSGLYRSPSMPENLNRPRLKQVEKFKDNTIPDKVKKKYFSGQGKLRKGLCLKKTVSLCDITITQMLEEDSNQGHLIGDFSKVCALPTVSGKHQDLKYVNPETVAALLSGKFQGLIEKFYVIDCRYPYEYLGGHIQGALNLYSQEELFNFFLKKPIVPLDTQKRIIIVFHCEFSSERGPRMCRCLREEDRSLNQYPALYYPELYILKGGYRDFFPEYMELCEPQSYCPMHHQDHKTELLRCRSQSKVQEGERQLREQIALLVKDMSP
Method in brief: (§1)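 PC-3 cells are treated with 1 μM for various times. Lysates are made in M-PER buffer with protease inhibitor cocktail, and 25 μg protein is immunoblotted for pWee1 (Ser642), Wee1, pCdc2 (Tyr15), Cdc25C (Ser216) and Myt-1, with β-actin as loading control.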

[2] = system: PC-3; assay: Downregulation of Myt-1 protein expression in human PC3 cells at 1 uM after 12 to 48 hrs by Western blotting analysis; assay type: functional, cell-based; method in brief: as §1
[3] = system: PC-3; assay: Mitotic arrest in human PC3 cells assessed as distorted spindles and curving microtubule array by DAPI staining-based confocal microscopic analysis; assay type: functional, cell-based
Method in brief: (§2)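 PC-3 cells on coverslips are grown to 60% confluence and treated for 24 h. They are fixed in 4% paraformaldehyde for 20 min at room temperature, permeabilized with 0.2% Triton X-100 for 20 min, and immunostained for pH3 (Ser10), Aurora B or α-tubulin with Alexa Fluor secondaries, rhodamine-phalloidin and DAPI. Imaging is by laser scanning confocal microscopy.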

[4] = biological target: Cyclin-dependent kinase 1/cyclin B1 (Homo sapiens) (UniProt P06493+P14635); assay: Activation of Cdc2/cyclin B in human PC3 cells; assay type: cell-based; details: PC-3
Sequence of Cyclin-dependent kinase 1/cyclin B1 (Homo sapiens) (P06493 whole entry, looked up): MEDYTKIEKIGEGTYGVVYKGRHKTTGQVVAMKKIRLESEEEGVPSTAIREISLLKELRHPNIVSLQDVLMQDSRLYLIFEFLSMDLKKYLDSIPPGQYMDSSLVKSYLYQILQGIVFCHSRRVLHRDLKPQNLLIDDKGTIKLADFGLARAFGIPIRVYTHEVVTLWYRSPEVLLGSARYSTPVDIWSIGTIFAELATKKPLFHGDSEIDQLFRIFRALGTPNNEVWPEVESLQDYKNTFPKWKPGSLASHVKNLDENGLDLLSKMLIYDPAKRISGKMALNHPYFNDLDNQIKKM
Sequence of Cyclin-dependent kinase 1/cyclin B1 (Homo sapiens) (P14635 whole entry, looked up): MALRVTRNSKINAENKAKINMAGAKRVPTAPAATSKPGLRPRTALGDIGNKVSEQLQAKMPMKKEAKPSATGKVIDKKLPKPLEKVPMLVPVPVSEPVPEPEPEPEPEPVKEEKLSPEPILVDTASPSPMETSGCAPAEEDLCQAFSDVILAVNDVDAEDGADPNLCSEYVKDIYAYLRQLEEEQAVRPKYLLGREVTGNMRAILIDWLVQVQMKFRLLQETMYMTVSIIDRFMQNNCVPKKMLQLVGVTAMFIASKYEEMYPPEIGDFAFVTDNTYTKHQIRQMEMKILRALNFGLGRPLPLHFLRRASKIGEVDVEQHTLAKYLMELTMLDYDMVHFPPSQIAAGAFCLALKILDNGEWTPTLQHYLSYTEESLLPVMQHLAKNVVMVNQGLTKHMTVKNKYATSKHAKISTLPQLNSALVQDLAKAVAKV
Method in brief: (§3)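 Lysates of vehicle- or drug-treated PC-3 cells are diluted in kinase buffer and added to wells precoated with recombinant Cdc25C substrate. Phosphorylation is started with Mg2+ and ATP. Phospho-Cdc25C Ser216 is detected with an HRP-conjugated antibody and TMB colour with stop reagent. The Cdc2-cyclin B1 line uses a parallel kit of the same format.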

[5] = system: PC-3; assay: Induction of cell cycle arrest in human PC3 cells assessed as accumulation at G2/M phase at 1 uM after 48 hrs by propidium iodide staining-based flow cytometry (reference value: 25.3%); assay type: functional
[6] = system: PC-3; assay: Upregulation of Aurora B protein expression in human PC3 cells at IC50 after 12 to 48 hrs by Western blotting analysis; assay type: functional, cell-based
[7] = system: DU-145; assay: Growth inhibition of human DU145 cells assessed as loss of cell viability after 24 hrs by trypan blue exclusion assay; assay type: functional, cell-based
Method in brief: (§4)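 PC-3 (DMEM) and DU-145 (RPMI-1640) cells, with 10% heat-inactivated FBS, are seeded at 3×10⁵ cells/well, cultured 24 h, then exposed to 0.5, 1, 2, 3 and 4 μM for 24 h at 37°C, 5% CO₂. DMSO is ≤0.002%. Viable cells are counted by trypan blue exclusion on a hemocytometer and expressed as % of DMSO control. IC50 is calculated. Mean ± SEM of three independent experiments.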

[8] = system: PC-3; assay: Upregulation of p21 protein expression in human PC3 cells at IC50 after 12 to 48 hrs by Western blotting analysis; assay type: functional, cell-based
[9] = system: PC-3; assay: Mitotic arrest in human PC3 cells assessed as defect in depolymerization of tubulin-alpha by DAPI staining-based confocal microscopic analysis; assay type: functional, cell-based; method in brief: as §2
[10] = system: PC-3; assay: Mitotic arrest in human PC3 cells assessed as punctate distribution of Aurora B in centromeric region of chromosomes by DAPI staining-based confocal microscopic analysis; assay type: functional, cell-based; method in brief: as §2
[11] = system: DU-145; assay: Cell cycle arrest in human DU145 cells assessed as accumulation at G2/M phase at 1 uM after 8 hrs by propidium iodide staining-based flow cytometry; assay type: functional
[12] = system: PC-3; assay: Downregulation of cyclin A2 protein expression in human PC3 cells at IC50 after 12 to 48 hrs by Western blotting analysis; assay type: functional, cell-based
[13] = biological target: Cyclin-dependent kinase 1 (Homo sapiens) (UniProt P06493); assay: Reduction in CDC2 phosphorylation at Tyr15 in human PC3 cells at 1 uM after 12 to 24 hrs by Western blotting analysis; assay type: cell-based; details: PC-3; method in brief: as §1
Sequence of Cyclin-dependent kinase 1 (Homo sapiens) (P06493 whole entry, looked up): as the sequence (P06493 whole entry, looked up) above

[14] = biological target: T2, Serine/threonine-protein kinase Chk1 (Homo sapiens) (UniProt O14757); assay: Activation of Chk1 in human PC3 cells assessed as phosphorylation of CDC25C at Ser216; assay type: cell-based; details: PC-3; method in brief: as §3
T2 sequence (whole entry): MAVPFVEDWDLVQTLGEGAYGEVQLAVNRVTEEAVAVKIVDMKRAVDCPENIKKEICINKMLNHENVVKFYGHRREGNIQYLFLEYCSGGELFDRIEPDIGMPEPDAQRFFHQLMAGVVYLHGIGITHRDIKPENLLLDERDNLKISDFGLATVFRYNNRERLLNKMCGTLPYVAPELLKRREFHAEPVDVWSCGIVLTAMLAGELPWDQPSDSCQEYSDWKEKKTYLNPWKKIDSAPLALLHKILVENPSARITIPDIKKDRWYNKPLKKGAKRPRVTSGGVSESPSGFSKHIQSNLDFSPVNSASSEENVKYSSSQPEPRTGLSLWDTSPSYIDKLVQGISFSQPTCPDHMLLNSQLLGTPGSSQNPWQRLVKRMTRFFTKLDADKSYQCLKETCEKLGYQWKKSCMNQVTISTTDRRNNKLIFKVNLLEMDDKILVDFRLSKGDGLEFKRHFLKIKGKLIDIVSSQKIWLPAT

[15] = system: PC-3; assay: Induction of cell cycle arrest in human PC3 cells assessed as accumulation at G2/M phase at 1 uM after 24 hrs by propidium iodide staining-based flow cytometry (reference value: 28.3%); assay type: functional
[16] = system: PC-3; assay: Mitotic arrest in human PC3 cells assessed as accumulation of phosphorylated histone H3 in nucleus by DAPI staining-based confocal microscopic analysis; assay type: functional, cell-based; method in brief: as §2
[17] = biological target: Serine/threonine-protein kinase Chk2 (Homo sapiens) (UniProt O96017); assay: Reduction in CHK2 phosphorylation at Thr68 in human PC3 cells at IC50 after 12 to 48 hrs by Western blotting analysis; assay type: cell-based; details: PC-3
Sequence of Serine/threonine-protein kinase Chk2 (Homo sapiens) (O96017 whole entry): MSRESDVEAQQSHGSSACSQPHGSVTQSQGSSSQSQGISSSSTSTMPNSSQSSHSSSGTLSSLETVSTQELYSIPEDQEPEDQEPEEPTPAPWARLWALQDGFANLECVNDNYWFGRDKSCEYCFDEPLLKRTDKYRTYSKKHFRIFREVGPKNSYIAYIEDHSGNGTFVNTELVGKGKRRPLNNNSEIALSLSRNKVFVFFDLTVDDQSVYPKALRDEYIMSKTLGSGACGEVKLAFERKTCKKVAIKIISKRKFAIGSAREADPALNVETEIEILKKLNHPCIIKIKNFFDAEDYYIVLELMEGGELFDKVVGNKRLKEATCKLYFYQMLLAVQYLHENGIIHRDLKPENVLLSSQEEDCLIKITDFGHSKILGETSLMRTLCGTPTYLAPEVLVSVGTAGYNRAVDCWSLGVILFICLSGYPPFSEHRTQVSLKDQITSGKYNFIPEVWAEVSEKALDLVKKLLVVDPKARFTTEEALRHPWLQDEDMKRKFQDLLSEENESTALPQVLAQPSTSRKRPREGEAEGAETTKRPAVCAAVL

[18] = system: PC-3; assay: Growth inhibition of human PC3 cells assessed as loss of cell viability after 24 hrs by trypan blue exclusion assay; assay type: functional, cell-based; method in brief: as §4
[19] = biological target: Tubulin alpha (Homo sapiens) (UniProt P0DPH7+P68366+Q71U36+P68363+Q9BQE3+Q6PEY2+A6NHL2+Q9NY65); assay: Inhibition of tubulin-alpha (unknown origin) polymerization by fluorescence-based assay; assay type: protein assay; details: TDE = time-dependent effect
[20] = biological target: Cyclin-dependent kinase 1 (Homo sapiens) (UniProt P06493); assay: Reduction in CDC2 phosphorylation at Tyr15 in human PC3 cell cytoplasm at 1 uM after 24 hrs by immunofluorescence assay; details: PC-3
Method in brief: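 PC-3 cells on coverslips at 60% confluence are treated with drug or DMSO for 24 h. They are fixed in 4% paraformaldehyde, permeabilized with 0.2% Triton X-100, and immunostained for pCdc2 (Tyr15) with Alexa Fluor secondary and DAPI counterstain. Images are taken by fluorescence/confocal microscopy.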

[21] = system: PC-3; assay: Downregulation of cyclin E2 protein expression in human PC3 cells at IC50 after 12 to 48 hrs by Western blotting analysis; assay type: functional, cell-based
[22] = biological target: Wee1-like protein kinase (Homo sapiens) (UniProt P30291); assay: Induction of Wee1 phosphorylation at Ser642 in human PC3 cells at 1 uM after 12 to 24 hrs by Western blotting analysis; assay type: cell-based; details: PC-3; method in brief: as §1
Sequence of Wee1-like protein kinase (Homo sapiens) (P30291 whole entry, looked up): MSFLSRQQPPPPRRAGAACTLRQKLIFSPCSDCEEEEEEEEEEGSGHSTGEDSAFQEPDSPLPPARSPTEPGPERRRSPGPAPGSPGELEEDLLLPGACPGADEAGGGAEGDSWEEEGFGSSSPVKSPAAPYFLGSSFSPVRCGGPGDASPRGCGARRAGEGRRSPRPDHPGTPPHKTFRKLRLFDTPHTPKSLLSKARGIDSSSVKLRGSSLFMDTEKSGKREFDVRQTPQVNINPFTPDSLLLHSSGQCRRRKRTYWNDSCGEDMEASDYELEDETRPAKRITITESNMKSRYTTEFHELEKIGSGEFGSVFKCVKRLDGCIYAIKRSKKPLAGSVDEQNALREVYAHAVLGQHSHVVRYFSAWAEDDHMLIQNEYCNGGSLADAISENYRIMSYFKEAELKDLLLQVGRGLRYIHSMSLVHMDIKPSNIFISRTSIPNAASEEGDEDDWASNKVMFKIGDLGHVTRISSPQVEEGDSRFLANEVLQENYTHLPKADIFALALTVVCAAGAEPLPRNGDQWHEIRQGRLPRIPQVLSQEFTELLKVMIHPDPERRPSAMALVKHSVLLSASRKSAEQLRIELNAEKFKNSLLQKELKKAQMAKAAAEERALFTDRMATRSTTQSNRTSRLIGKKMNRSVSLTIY

[23] = system: PC-3; assay: Upregulation of p21 mRNA expression in human PC3 cells at IC50 after 12 to 48 hrs by SYBR green staining-based RT-PCR analysis; assay type: functional, cell-based
[24] = system: PC-3; assay: Cell cycle arrest in human PC3 cells assessed as accumulation at G2/M phase at 1 uM after 8 hrs by propidium iodide staining-based flow cytometry; assay type: functional
[25] = system: DU-145; assay: Induction of cell cycle arrest in human DU145 cells assessed as accumulation at G2/M phase at 1 uM after 48 hrs by propidium iodide staining-based flow cytometry (reference value: 22%); assay type: functional
[26] = system: PC-3; assay: Effect on 14-3-3 protein expression in human PC3 cells at IC50 after 12 to 48 hrs by Western blotting analysis; assay type: functional, cell-based
[27] = biological target: T2, Serine/threonine-protein kinase Chk1 (Homo sapiens); assay: Reduction in CHK1 phosphorylation at Ser345 in human PC3 cells at IC50 after 12 to 48 hrs by Western blotting analysis; assay type: cell-based; details: PC-3
[28] = biological target: Aurora kinase B (Homo sapiens) (UniProt Q96GD4); assay: Induction of Aurora B-mediated histone H3 phosphorylation at Ser10 in human PC3 cells after 12 to 48 hrs by Western blotting analysis; assay type: cell-based; details: PC-3
Sequence of Aurora kinase B (Homo sapiens) (Q96GD4 whole entry): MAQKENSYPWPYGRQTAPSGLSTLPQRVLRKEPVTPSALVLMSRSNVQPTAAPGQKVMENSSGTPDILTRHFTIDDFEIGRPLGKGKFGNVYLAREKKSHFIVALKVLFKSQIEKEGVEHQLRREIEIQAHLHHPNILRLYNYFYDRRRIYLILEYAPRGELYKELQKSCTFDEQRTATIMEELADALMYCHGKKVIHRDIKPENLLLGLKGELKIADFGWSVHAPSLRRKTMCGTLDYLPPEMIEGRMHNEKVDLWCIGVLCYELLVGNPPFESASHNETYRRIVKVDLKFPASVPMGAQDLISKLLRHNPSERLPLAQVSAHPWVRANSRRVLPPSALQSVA

[29] = system: PC-3; assay: Downregulation of cyclin B1 protein expression in human PC3 cells at IC50 after 12 to 48 hrs by Western blotting analysis; assay type: functional, cell-based
[30] = system: DU-145; assay: Induction of cell cycle arrest in human DU145 cells assessed as accumulation at G2/M phase at 1 uM after 24 hrs by propidium iodide staining-based flow cytometry (reference value: 22%); assay type: functional

Compound: CC1=C(CO)C(=O)O[C@@H]([C@@H](C)[C@H]2CC[C@H]3[C@@H]4C[C@H]5O[C@]56[C@@H](O)C=CC(=O)[C@]6(C)[C@H]4CC[C@]23C)C1 [WITHAFERIN A]
- Activity [1]: Active
- Activity [2]: Active
- Activity [3]: Active
- Activity [4]: inactive
- Activity [5]: 60.7%
- Activity [6]: Active
- growth inhibition (GI) [7]: Dose-dependent effect
- Activity [8]: Active
- Activity [9]: Active
- Activity [10]: Active
- Activity [11]: Active
- Activity [12]: Active
- Activity [13]: Active
- Activity [14]: inactive
- Activity [15]: 62.7%
- Activity [16]: Active
- Activity [17]: Active
- growth inhibition (GI) [18]: Dose-dependent effect
- inhibition [19]: tde
- Activity [20]: Active
- Activity [21]: Active
- Activity [22]: Active
- Activity [23]: Active
- Activity [24]: Active
- Activity [25]: 24.75%
- Activity [26]: inactive
- Activity [27]: Active
- Activity [28]: Active
- Activity [29]: Active
- Activity [30]: 36.75%
